From PubChem
M1 agonist = agonists of M1 muscarinic receptor | CHO-M1 cells, Fluo-4 calcium fluorescence, agonist mode; hits give high values | B-score at 10 µM | 64,000 tested, 3% active;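 active means fluorescence rise, raw or as B-score row- and column-corrected plate score, outside the 99.7% band of its plate's samples, either direction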
M1 antagonist = M1 muscarinic receptor (rat) antagonism; P08482; B-score at 10 µM; CHO-M1 cells, Fluo-4 calcium, ACh EC80 antagonist mode; hits give low values; 64,000 tested, 3.4% active;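 active means calcium fluorescence response, raw or row-and-column corrected B-score, differing from the plate sample mean either way at a set confidence level, mostly lower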
Target sequence (P08482 whole entry, looked up): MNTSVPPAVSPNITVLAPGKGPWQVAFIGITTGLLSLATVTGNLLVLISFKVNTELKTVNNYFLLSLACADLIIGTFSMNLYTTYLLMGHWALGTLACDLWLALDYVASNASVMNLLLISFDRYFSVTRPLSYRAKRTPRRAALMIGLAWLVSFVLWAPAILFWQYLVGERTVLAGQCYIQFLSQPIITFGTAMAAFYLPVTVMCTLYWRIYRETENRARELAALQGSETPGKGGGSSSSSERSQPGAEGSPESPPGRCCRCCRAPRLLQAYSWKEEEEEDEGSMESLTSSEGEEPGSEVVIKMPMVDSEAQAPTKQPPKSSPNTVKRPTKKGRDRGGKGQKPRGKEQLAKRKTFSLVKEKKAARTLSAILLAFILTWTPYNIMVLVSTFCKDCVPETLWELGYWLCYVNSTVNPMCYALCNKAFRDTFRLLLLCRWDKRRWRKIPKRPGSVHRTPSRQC
D1 mod = D1 dopamine receptor (human) allosteric modulation; P21728; HEK293 D1, CRE-luciferase, dopamine EC30 potentiation; actives deviate in either direction; B-score at 10 µM; 58,000 tested, 5.9% active;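 active means luminescence count or its row- and column-corrected plate score outside the 99.7% band of the plate's sample wells, on either side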
S1P3 agonist = S1P3 (human) receptor agonism | Q99500 | S1P3 NFAT-BLA reporter cells, FRET ratio; relative to 1 µM S1P, basal subtracted | activation, % at 4.5 µM | 60,000 tested, 0.1% active | AID 373;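 active means activation above the screen-wide mean plus 3 SD, cut at about 4.5% in these data, passing the limit was not always enough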
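Assay system: CHO cells stably expressing human S1P3, Gα16 and NFAT-β-lactamase reporter. Timing: overnight plating, 4 h compound 37 °C, 2 h substrate RT. Signal: β-lactamase FRET emission ratio 460/535 nm. Measure: percent activation versus median 1 µM S1P response, basal-subtracted, per plate. Repeats: primary screen single test, confirmation screen in triplicate.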
S1P1 ag-PAM = S1P1 (human) agonism or agonism potentiation; P21453; S1P1 CRE-bla cells, forskolin, beta-lactamase FRET, potentiator mode; S1P1 agonist co-added at EC20, 2 nM; 100% = saturating reference agonist, 0% = basal; activation, % at 9.5 µM; 56,000 tested, 0.57% active;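 active means activation above a cutoff set at the mean activation of all tested compounds plus 3 SD, cut at about 54% in these data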;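 further: forskolin at 4 µM as EC80 and the EC20 agonist is SEW2871; 100% = SEW2871 at its EC100 plus forskolin at EC80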
The depositor's hits bear a star. An excerpt weighted towards active compounds, which were near 11% of everything screened.

Screening CCCn1c(SCc2cc(=O)[nH]c3ccccc23)nc2c1c(=O)n(C)c(=O)n2C returned M1 agonist 0.2, M1 antagonist 0.32, D1 mod 6*, S1P3 agonist -1 and S1P1 ag-PAM -30.
Screening Cc1onc(-c2ccccc2Cl)c1C(=O)N1CCN(c2ccccc2)CC1 returned M1 agonist -0.25, M1 antagonist -0.0002, D1 mod -2.4*, S1P3 agonist -1 and S1P1 ag-PAM -4.
`COc1ccc(Cl)cc1NC(=O)Cn1c(=O)n2nc(C)nc2c2ccccc21` gave M1 agonist -1.1, M1 antagonist 0.61, D1 mod 0.47, S1P3 agonist 0 and S1P1 ag-PAM -26.
`CCOC(=O)C1=C(N)n2c(s/c(=C/c3ccco3)c2=O)=C(C(=O)OC)C1c1ccco1` (stereo not given) gave M1 agonist -1.1, M1 antagonist 0.48, D1 mod 1.5, S1P3 agonist 1 and S1P1 ag-PAM -24.
`COC(=O)C1CCN(c2cc(=O)n(-c3ccc(OC)cc3)c(=O)[nH]2)CC1` gave M1 agonist 0.42, M1 antagonist -0.91, D1 mod 1.2, S1P3 agonist -1 and S1P1 ag-PAM 10.
`CCc1nc(SCC(=O)N2CCCc3ccccc32)c2c(=O)n(C)c(=O)n(C)c2n1` gave M1 agonist 3.5*, M1 antagonist -1.8, D1 mod -0.43, S1P3 agonist -1 and S1P1 ag-PAM 8.
`CN(C(=O)c1cc2n(n1)C(C(F)(F)F)CC(c1ccco1)N2)c1ccc(OC(F)(F)F)cc1` (stereo not given) gave M1 agonist 0.44, M1 antagonist 0.72, D1 mod 0.78, S1P3 agonist -2 and S1P1 ag-PAM 2.
For Cc1cc(C)c(C)c(OCCOCCN2CCOCC2)c1 the results were M1 agonist 1.2, M1 antagonist -0.25, D1 mod -0.44, S1P3 agonist -1 and S1P1 ag-PAM -22.
For COc1ccccc1S(=O)(=O)Cc1ccc(C(=O)N2CCN(c3ccc(C)cc3)C(C)C2)o1 (stereo not given) the results were M1 agonist 3.3, M1 antagonist -1.8, D1 mod -2.8*, S1P3 agonist -1 and S1P1 ag-PAM 30.
For CCCCn1c(SCC(=O)N2CCCc3ccccc32)nc2c1c(=O)n(C)c(=O)n2C the results were M1 agonist 9.7*, M1 antagonist -0.034, D1 mod 0.39, S1P3 agonist 0 and S1P1 ag-PAM -17.
`O=c1c2c3nc4ccccc4nc3n(-c3ccc4c(c3)OCCO4)c2ncn1CC1CCCO1` (stereo not given) gave M1 agonist -0.013, M1 antagonist -1.8*, D1 mod 1.9, S1P3 agonist 1 and S1P1 ag-PAM 0.
For CCSc1nc2sc3c(c2c(=O)n1C1CCCCC1)CCN(C)C3 the results were M1 agonist -0.89, M1 antagonist -2.3*, S1P3 agonist -4 and S1P1 ag-PAM 6.
`CC(=O)Nc1ccc(N/C=C/C(=O)c2ccc(C)o2)cc1` gave M1 agonist 1.1, M1 antagonist 0.22, D1 mod -2.4, S1P3 agonist -1 and S1P1 ag-PAM 3.
For CC1CCN(c2nc3ccccc3nc2C(C#N)S(=O)(=O)c2ccccc2)CC1 (stereo not given) the results were M1 agonist 3.8* and M1 antagonist 0.52.
Screening CC12CCC(=O)N1c1ccccc1C(=O)N2c1ccccc1 (stereo not given) returned M1 agonist 1.1, M1 antagonist 2.3*, D1 mod -0.57, S1P3 agonist -1 and S1P1 ag-PAM -26.
COc1ccc(-c2noc(CCC(=O)Nc3nc4ccccc4s3)n2)cc1 was read as M1 agonist -0.25, M1 antagonist 0.77* and D1 mod 0.22.
Cn1cnnc1SCc1ccc(C(=O)O)cc1 was read as M1 agonist 1.2, M1 antagonist 2.1* and D1 mod 0.33.
`Cc1ccccc1C(=O)c1cccn1CC(=O)NCc1ccco1` gave M1 agonist -0.75, M1 antagonist 0.72, D1 mod -0.13, S1P3 agonist -1 and S1P1 ag-PAM -4.
`Cc1cc(C)n(S(=O)(=O)c2cc(C(=O)O)c(Cl)cc2Cl)n1` gave M1 agonist -1.3, M1 antagonist 2.3*, D1 mod 1.9 and S1P3 agonist -1.
`N#CCCS(=O)(=O)c1nnnn1-c1ccccc1` gave M1 agonist 0.31, M1 antagonist 0.51, D1 mod 0.29, S1P3 agonist -1 and S1P1 ag-PAM 70*.
O=C(NCc1ccco1)c1cnn2c(C(F)(F)F)cc(-c3cccs3)nc12 was read as M1 agonist 0.82, M1 antagonist -0.76, D1 mod 0.075, S1P3 agonist 0 and S1P1 ag-PAM -23.
For CC1CCCC(N2C(=O)NC(NC(=O)c3ccco3)(C(F)(F)F)C2=O)C1C (stereo not given) the results were M1 agonist 2.7, M1 antagonist 0.36, D1 mod 0.18, S1P3 agonist -1 and S1P1 ag-PAM 3.
`O=C(CC1Nc2ccccc2NC1=O)NCc1cccnc1` (stereo not given) gave M1 agonist 1.2, M1 antagonist 1.4*, D1 mod -0.43, S1P3 agonist 0 and S1P1 ag-PAM 14.
Cc1nc2ccccc2c(=O)n1NC(=O)COc1ccccc1 was read as D1 mod -2.9*, S1P3 agonist -2 and S1P1 ag-PAM 2.
Screening O=C(O)C1C2C=CC(C2)C1C(=O)NCc1ccccn1 (stereo not given) returned M1 agonist 0.7, M1 antagonist 2.7* and D1 mod -0.66.
COc1cccc(CNC(=O)Nc2cccs2)c1 was read as D1 mod -3.4*, S1P3 agonist -1 and S1P1 ag-PAM 6.
CC1CCCC(C)N1C(=O)CSc1nnnn1Cc1ccccc1 (stereo not given) was read as M1 agonist 0.48, M1 antagonist -0.57, D1 mod 6.1*, S1P3 agonist 0 and S1P1 ag-PAM 8.
`COc1nc(OC)nc(N2CCC(C(=O)NCc3cccs3)CC2)n1` gave M1 agonist 1.6, M1 antagonist -0.032, D1 mod 1, S1P3 agonist 0 and S1P1 ag-PAM 8.
`COc1ccccc1N1CCN(C/C(C)=C/c2ccccc2)CC1` gave M1 agonist -1.1, M1 antagonist -1.2, D1 mod -3.6*, S1P3 agonist -1 and S1P1 ag-PAM -11.
`N#Cc1c2c(c(NCc3ccco3)n3c1nc1ccccc13)CCC2` gave M1 agonist -0.49, M1 antagonist -0.057, D1 mod -0.27, S1P3 agonist -1 and S1P1 ag-PAM -28.
For Cc1ccc(C(C)C)c(OCC(O)CN2CCOCC2)c1 (stereo not given) the results were M1 agonist 0.29, M1 antagonist -0.62, D1 mod 0.21, S1P3 agonist -1 and S1P1 ag-PAM -2.
